Measurements collected from several papers.
Each line is one published result; the experiments were not run side by side.
Target: Phosphatidylinositol 4-phosphate 5-kinase type-1 alpha (PIP5K1A, Homo sapiens, UniProt Q99755)

SMILES | assay | setting | remaining binding
N[C@@H]1CCN(c2nccc(-c3cnn4ncccc34)n2)C1 | binding | 1 µM | 100%
O=C(O)c1cc(-c2ccc(C3CCNCC3)cc2)c2ccc(-c3ccc(C(F)(F)F)cc3)cc2c1 | cell-free assay, competition with immobilised ligand | 1 µM | 78%
CN(C)c1nccc(-c2cnc3ncccn23)n1 | binding | 1 µM | 72%
COc1ncc2cc3ccccc3nc2c1C#N | cell-free assay, competition with immobilised ligand | 5 µM | 100%
O=C(NCCCN1CCOCC1)c1ccc(Nc2ncc(Cl)c(-c3ccc(Cl)s3)n2)cc1 | binding, competition with immobilised ligand | 1 µM | 8.3%
COc1ccnn2ncc(-c3ccnc(N(C)C)n3)c12 | binding | 1 µM | 72%
C=CC(=O)N1CCC(C(=O)NCC(=O)N2CCN(c3nc(-c4cnc(N)nc4C(F)F)nc(N4CCOCC4)n3)CC2)CC1 | binding, competition with immobilised ligand | 1 µM | 100%
O=C(c1ccc(Nc2nccc(-c3cc4ccccc4s3)n2)cc1)N1CCC(N2CCCC2)CC1 | binding, competition with immobilised ligand | 1 µM | 2.8%
COc1ccc2cc(OCC3(C(=O)O)CN(C(=O)c4ccc(F)cc4)C3)ccc2c1 | cell-free assay, competition with immobilised ligand | 1 µM | 100%
C[C@H]1CCN(c2nccc(-c3cnn4ncccc34)n2)C1 | binding | 1 µM | 47%
COc1cc(-c2cn(C3CCc4ccccc4N(CC(F)(F)F)C3=O)nn2)ccc1-n1ccc(C)n1 (stereo not shown) | cell-free assay, competition with immobilised ligand | 1 µM | 96%
COc1cnc(Nc2cccc(S(N)(=O)=O)c2)nc1N1CCN(c2ccccc2)C(=O)C1 | binding, competition with immobilised ligand | 1 µM | 89%
C[C@H](c1cccc(C#N)c1)n1cc(Cl)cc(C(N)=O)c1=N | cell-free assay, competition with immobilised ligand | 1 µM | 100%
CCN1CCN(Cc2ccc(C(=O)Nc3ccc(C)c(Oc4ccc5c(c4)CC(=O)N5)c3)cc2C(F)(F)F)CC1 | binding, competition with immobilised ligand | 1 µM | 100%
CN(C)c1nccc(-c2cnn3ncccc23)n1 | binding | 1 µM | 100%
O=C(Nc1c[nH]nc1C(=O)NC1CCNCC1)c1cc(F)cc(F)c1 | binding, competition with immobilised ligand | 1 µM | 100%
Cc1c[nH]c2nccc(Oc3c(F)cc(Nc4cc(Cl)nc(N)n4)cc3F)c12 | cell-free assay, competition with immobilised ligand | 0.1 µM | 68%
CN(C)c1ncc(F)c(-c2cnn3ncccc23)n1 | binding | 1 µM | 100%
CN(c1ccnc(CNc2nc(Nc3ccc4c(c3)CC(=O)N4)ncc2C(F)(F)F)n1)S(C)(=O)=O | cell-free assay, competition with immobilised ligand | 1 µM | 12%
O=C(c1ccc(Nc2ncc(Cl)c(-c3cc4ccccc4s3)n2)cc1)N1CCC(N2CCCC2)CC1 | binding, competition with immobilised ligand | 1 µM | 2.2%
F[C@@H]1CCN(c2nccc(-c3cnn4ncccc34)n2)C1 | binding | 1 µM | 100%
CC(=O)c1c(NS(C)(=O)=O)c2cc(-c3ccc(Cl)cc3)c(-c3ccc(Cl)cc3Cl)nc2n(C)c1=O | cell-free assay, competition with immobilised ligand | 1 µM | 97%
